Experimental findings from ChEMBL document CHEMBL1130345, “A technetium-99m SPECT imaging agent which targets the dopamine transporter in primate brain” (J Med Chem, 1997) are described below.

The target of test [1] is Sodium-dependent serotonin transporter. The test is described as follows: Inhibition of [3H]- citalopram binding to serotonin transporter of Cynomolgus monkey caudate-putamen. Type of test: tissue-based. Put shortly: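 Caudate-putamen membranes (washed in 50 mM Tris-HCl pH 7.4, 3800g spins) incubated at 4 mg original wet tissue/mL with 1 nM [3H]citalopram and 7–14 competitor concentrations in 50 mM Tris-HCl/100 mM NaCl pH 7.4, 2 h at 0–4 °C. Filtered on polyethylenimine-soaked GF/B filters, scintillation counting. Nonspecific binding defined with 1 μM fluoxetine. IC50 computed by EBDA; independent experiments in triplicate.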

The species entered for a further test is Macaca fascicularis. Put plainly: Relative affinity for dopamine and serotonin transporters.
For test [2], the target named is Sodium-dependent dopamine transporter (Macaca fascicularis, UniProt Q9GJT6). The test is described as follows: Inhibition of [3H]WIN-35428 binding to dopamine transporter using of Cynomolgus monkey caudate-putamen. Type of test: tissue-based. Put shortly: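 Caudate-putamen membranes (washed in 50 mM Tris-HCl pH 7.4, 3800g spins) incubated at 4 mg original wet tissue/mL with 0.3 nM [3H]WIN35,428 and 7–14 competitor concentrations in 50 mM Tris-HCl/100 mM NaCl pH 7.4, 2 h at 0–4 °C. Filtered on BSA-soaked GF/B filters, scintillation counting. Nonspecific binding defined with 30 μM (–)-cocaine. IC50 computed by EBDA; independent experiments in triplicate.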
Sequence of Sodium-dependent dopamine transporter (Q9GJT6 whole entry): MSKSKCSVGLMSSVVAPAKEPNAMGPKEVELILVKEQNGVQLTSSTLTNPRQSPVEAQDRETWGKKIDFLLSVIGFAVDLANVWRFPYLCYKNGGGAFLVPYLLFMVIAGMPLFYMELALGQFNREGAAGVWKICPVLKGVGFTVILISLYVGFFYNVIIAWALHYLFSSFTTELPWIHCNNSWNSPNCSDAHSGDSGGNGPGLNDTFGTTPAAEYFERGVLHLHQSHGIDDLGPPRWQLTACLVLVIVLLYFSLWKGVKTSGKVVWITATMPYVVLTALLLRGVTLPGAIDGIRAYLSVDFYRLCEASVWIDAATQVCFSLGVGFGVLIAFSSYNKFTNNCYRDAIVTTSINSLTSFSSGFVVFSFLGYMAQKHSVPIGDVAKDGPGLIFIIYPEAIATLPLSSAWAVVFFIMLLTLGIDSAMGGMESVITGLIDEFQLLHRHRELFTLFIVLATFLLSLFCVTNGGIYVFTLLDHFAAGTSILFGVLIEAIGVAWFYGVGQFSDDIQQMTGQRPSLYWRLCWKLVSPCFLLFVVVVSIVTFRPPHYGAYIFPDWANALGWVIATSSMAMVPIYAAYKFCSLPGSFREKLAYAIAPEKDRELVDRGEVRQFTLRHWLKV

As usually defined, the IC50 is the concentration at which inhibition is half-maximal.

Values joined by “and” are separate entries in the source; they are usually repeats but may differ in a detail not shown here. Identical values can stand only once.

The compound `COC(=O)[C@@H]1C2CCC(C[C@@H]1OC(c1ccc(F)cc1)c1ccc(F)cc1)N2CCCCCc1ccccc1` (stereo not given in full) showed an IC50 in test [1] of 0.55 µM. The Ratio in the test filed under Macaca fascicularis is 6. Turning to `COC(=O)[C@@H]1C2CCC(C[C@@H]1OC(c1ccc(F)cc1)c1ccc(F)cc1)N2Cc1ccccc1` (stereo not given in full), the IC50 in test [1] stood at 4.97 µM. With “[N-[2-[(3'-N'-PROPYL-3''ALPHA-(BIS(4-FLUORORPHENYL)METHOXY)TROPANE-2''BETA-CARBOXYLIC ACID METHYL ESTER)(2-MERCAPTOETHYL)AMINO]ACETYL]-2-AMINOETHANETHIOLATO]RHENIUM(V) OXIDE (DIASTEREOMERIC MIX) [listing 1 of 2 here]”, the Ratio in the test listed under Macaca fascicularis stood at 90.

In the case of `COC(=O)[C@@H]1C2CCC(C[C@@H]1OC(c1ccc(F)cc1)c1ccc(F)cc1)N2CCCc1ccccc1` (stereo not given in full), the 50% inhibitory concentration (IC50) in test [1] was determined as 0.0197 µM.

With `COC(=O)C1C(c2ccc(F)cc2)CC2CCC1N2CCCc1ccccc1` (stereo not given), the IC50 in test [2] is 0.0014 µM; in test [1], 0.133 µM. In addition, the Ratio in the test listed under Macaca fascicularis was found to be 95. For “[N-[2-[(3'-N'-PROPYL-3''ALPHA-(BIS(4-FLUORORPHENYL)METHOXY)TROPANE-2''BETA-CARBOXYLIC ACID METHYL ESTER)(2-MERCAPTOETHYL)AMINO]ACETYL]-2-AMINOETHANETHIOLATO]RHENIUM(V) OXIDE (DIASTEREOMERIC MIX) [listing 2 of 2 here]”, the IC50 in test [2] is 0.482 µM and 0.616 µM and 0.343 µM. Turning to `COC(=O)C1C(c2ccc(F)cc2)CC2CCC1N2CCCCCc1ccccc1` (stereo not given), the IC50 came to 0.0034 µM in test [2] and 0.0499 µM in test [1]. Besides, the Ratio in the test filed under Macaca fascicularis is 15. For `COC(=O)C1C(c2ccc(F)cc2)CC2CCC1N2Cc1ccccc1` (stereo not given), in that order: 0.0589 µM, 1.07 µM and 18.
